From PMC8521277 (The EMBO Journal, 2021)

B1: LCS: LacCer synthase, expressed in cells (protein)
chain: MRARRGLLRLPRRSLLAALFFFSLSSSLLYFVYVAPGIVNTYLFMMQAQGILIRDNVRTIGAQVYEQVLRSAYAKRNSSVNDSDYPLDLNHSETFLQTTTFLPEDFTYFANHTCPERLPSMKGPIDINMSEIGMDYIHELFSKDPTIKLGGHWKPSDCMPRWKVAILIPFRNRHEHLPVLFRHLLPMLQRQRLQFAFYVVEQVGTQPFNRAMLFNVGFQEAMKDLDWDCLIFHDVDHIPESDRNYYGCGQMPRHFATKLDKYMYLLPYTEFFGGVSGLTVEQFRKINGFPNAFWGWGGEDDDLWNRVQNAGYSVSRPEGDTGKYKSIPHHHRGEVQFLGRYALLRKSKERQGLDGLNNLNYFANITYDALYKNITVNLTPELAQVNEY
modifications: left off: HA, end not stated, kept
B2: GM3S: GM3 synthase, expressed in cells (protein)
chain: MRTKAAGCAERRPLQPRTEAAAAPAGRAMPSEYTYVKLRSDCSRPSLQWYTRAQSKMRRPSLLLKDILKCTLLVFGVWILYILKLNYTTEECDMKKMHYVDPDHVKRAQKYAQQVLQKECRPKFAKTSMALLFEHRYSVDLLPFVQKAPKDSEAESKYDPPFGFRKFSSKVQTLLELLPEHDLPEHLKAKTCRRCVVIGSGGILHGLELGHTLNQFDVVIRLNSAPVEGYSEHVGNKTTIRMTYPEGAPLSDLEYYSNDLFVAVLFKSVDFNWLQAMVKKETLPFWVRLFFWKQVAEKIPLQPKHFRILNPVIIKETAFDILQYSEPQSRFWGRDKNVPTIGVIAVVLATHLCDEVSLAGFGYDLNQPRTPLHYFDSQCMAAMNFQTMHNVTTETKFLLKLVKEGVVKDLSGGIDREF
modifications: left off: HA, end not stated, kept
B3: GCS: GlcCer synthase, full‐length, expressed in cells (protein)
chain: MALLDLALEGMAVFGFVLFLVLWLMHFMAIIYTRLHLNKKATDKQPYSKLPGVSLLKPLKGVDPNLINNLETFFELDYPKYEVLLCVQDHDDPAIDVCKKLLGKYPNVDARLFIGGKKVGINPKINNLMPGYEVAKYDLIWICDSGIRVIPDTLTDMVNQMTEKVGLVHGLPYVADRQGFAATLEQVYFGTSHPRYYISANVTGFKCVTGMSCLMRKDVLDQAGGLIAFAQYIAEDYFMAKAIADRGWRFAMSTQVAMQNSGSYSISQFQSRMIRWTKLRINMLPATIICEPISECFVASLIIGWAAHHVFRWDIMVFFMCHCLAWFIFDYIQLRGVQGGTLCFSKLDYAVAWFIRESMTIYIFLSALWDPTISWRTGRYRLRCGGTAEEILDV
modifications: left off: HA (9aa), internal (between the two Gly residues of DPTISWRTGRYRLRCGGTAEEILDV), kept
B4: GCS‐HAC: GCS with a HA‐tag at the C‐terminus (protein, UniProt Q16739 1-394, looked up)
Ceramide glucosyltransferase: B3 chain
modifications: C-terminal HA tag
B5: GCS‐HAN: GCS with a HA‐tag in the N‐terminal tail (protein, UniProt Q16739 1-394, looked up)
Ceramide glucosyltransferase: B3 chain
modifications: HA tag in N-terminal tail
B6: Gb3S: Gb3 synthase, expressed in cells (protein)
chain: MSKPPDLLLRLLRGAPRQRVCTLFIIGFKFTFFVSIMIYWHVVGEPKEKGQLYNLPAEIPCPTLTPPTPPSHGPTPGNIFFLETSDRTNPNFLFMCSVESAARTHPESHVLVLMKGLPGGNASLPRHLGISLLSCFPNVQMLPLDLRELFRDTPLADWYAAVQGRWEPYLLPVLSDASRIALMWKFGGIYLDTDFIVLKNLRNLTNVLGTQSRYVLNGAFLAFERRHEFMALCMRDFVDHYNGWIWGHQGPQLLTRVFKKWCSIRSLAESRACRGVTTLPPEAFYPIPWQDWKKYFEDINPEELPRLLSATYAVHVWNKKSQGTRFEATSRALLAQLHARYCPTTHEAMKMYL
modifications: left off: HA, end not stated, kept
B7: GCS‐Δ3C (protein)
chain: MALLDLALEGMAVFGFVLFLVLWLMHFMAIIYTRLHLNKKATDKQPYSKLPGVSLLKPLKGVDPNLINNLETFFELDYPKYEVLLCVQDHDDPAIDVCKKLLGKYPNVDARLFIGGKKVGINPKINNLMPGYEVAKYDLIWICDSGIRVIPDTLTDMVNQMTEKVGLVHGLPYVADRQGFAATLEQVYFGTSHPRYYISANVTGFKCVTGMSCLMRKDVLDQAGGLIAFAQYIAEDYFMAKAIADRGWRFAMSTQVAMQNSGSYSISQFQSRMIRWTKLRINMLPATIICEPISECFVASLIIGWAAHHVFRWDIMVFFMCHCLAWFIFDYIQLRGVQGGTLCFSKLDYAVAWFIRESMTIYIFLSALWDPTISWRTGRYRLRCGGTAEEI
modifications: left off: HA (9aa), internal (between the two Gly residues of DPTISWRTGRYRLRCGGTAEEI), kept

How the values were obtained:
HeLa cells [1] = test: Localization of SL biosynthetic enzymes after Brefeldin A, immunofluorescence; type: cell-based, human; settings: BFA 5 μg/ml, 30 min; SMS1 also in punctate structures
HeLa cells [2] = test: [3H]-sphingosine pulse-chase assay after expression of GCS constructs; type: cell-based, human; settings: 8 h chase, two independent experiments; for increase in GSL production: transfected construct 16 h
In short: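 HeLa cells were transfected with GCS constructs for 16 h, with non-transfected cells run alongside. Cells were pulse-labelled for 2 h with [3H]-sphingosine (final 0.1 μCi/ml) in serum-free DMEM with 1% fatty-acid-free BSA, then chased 8 h in complete medium with or without BFA (5 μg/ml). Lipids were extracted and resolved by HPTLC (chloroform/methanol/water 65:25:4). Total GSL radioactivity is given as fold change versus control, mean ± SD of two experiments, with Student's t-test.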

[3] = target: GRASP domain of GRASP55 (recombinant protein used for ITC); test: ITC
endogenous GRASP55 = type: binding, human; settings: HA-tagged enzymes, WI-26 fibroblasts, anti-HA IP
GRASP55‐GFP = test: Co-immunoprecipitation of HA-tagged enzymes with GRASP55-GFP in HeLa cells; type: binding, human; settings: anti-GFP IP, anti-HA blot
In short: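 HeLa cells were co-transfected with HA-tagged GCS, LCS, GM3S or Gb3S plus GRASP55-GFP. Cells were lysed and immunoprecipitated with anti-GFP antibody or control IgG. Interaction was read by Western blotting with anti-HA antibody.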

Molecule	co-immunoprecipitation with endogenous GRASP55 (in words) (endogenous GRASP55)	co-immunoprecipitation with GRASP55-GFP (in words) (GRASP55‐GFP)	further results
C[C@H]1CCC/C=C/[C@@H]2C[C@H](O)C[C@H]2[C@H](O)/C=C/C(=O)O1 [Brefeldin A, reference compound]			localization of SL biosynthetic enzymes (in words) (HeLa cells [1]): translocation of the enzymes back into the ER; effect on differences in GSL production between GCS constructs (in words) (HeLa cells [2]; BFA 5 μg/ml): neutralized these differences
GCS C-terminal cytosolic tail peptide (biotinylated, WT)			Kd [3]: 2000 nM
B1	interaction of GCS and LCS with endogenous GRASP55 was also observed	co‐immunoprecipitated with GRASP55‐GFP	
B2		do not interact	
B3	interaction of GCS and LCS with endogenous GRASP55 was also observed	co‐immunoprecipitated with GRASP55‐GFP	
B4			increase in GSL production (HeLa cells [2]): 2.3 fold
B5			increase in GSL production (HeLa cells [2]): 2.6 fold
B6		do not interact	
B7	impaired the interaction		
